The target of data set [1] is T1, Bombesin receptor subtype-3 (Homo sapiens, UniProt P32247).
T1 sequence (P32247 whole entry): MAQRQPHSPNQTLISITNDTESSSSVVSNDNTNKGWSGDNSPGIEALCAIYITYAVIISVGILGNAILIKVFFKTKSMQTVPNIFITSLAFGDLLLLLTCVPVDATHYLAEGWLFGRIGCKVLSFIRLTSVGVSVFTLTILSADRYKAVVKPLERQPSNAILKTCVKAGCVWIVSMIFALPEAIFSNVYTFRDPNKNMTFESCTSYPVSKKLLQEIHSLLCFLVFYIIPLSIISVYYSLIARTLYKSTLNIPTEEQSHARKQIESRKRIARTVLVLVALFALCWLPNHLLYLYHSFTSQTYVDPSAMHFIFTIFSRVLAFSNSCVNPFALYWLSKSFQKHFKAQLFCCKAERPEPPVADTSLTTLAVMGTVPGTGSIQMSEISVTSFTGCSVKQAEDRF
The data set can be described thus: Agonist activity at human BRS3 expressed in HEK293AEQ cells using 10 uM dy-peptide by bioluminescence assay.

Data set [2] concerns the target T1, Bombesin receptor subtype-3.
Data set [3] addresses Gastrin-releasing peptide receptor (Homo sapiens) (UniProt P30550).
Data set [4] addresses Neuromedin-B receptor (Homo sapiens) (UniProt P28336).
Data set [5] in a line: Bioavailability in Sprague-Dawley rat at 1 mg/kg, iv or 4 mg/kg, po. In kind it is ADME, organism-based. As to conditions: in vivo. The method in brief:
(§1)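 Male Sprague–Dawley rats. Blood collected at various time points into lithium heparin tubes and centrifuged; plasma stored at -70 °C until analysis. Plasma extracted by protein precipitation and quantified by LC/MS/MS.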

The nature of data set [6]: Cmax in Sprague-Dawley rat at 1 mg/kg, iv or 4 mg/kg, po by LC/MS/MS. As to conditions: in vivo. Type of data set: ADME, organism-based. A digest of the protocol: as §1
A short description of data set [7]: Half life in Sprague-Dawley rat at 1 mg/kg, iv or 4 mg/kg, po. Type of data set: ADME, organism-based. As to conditions: in vivo. A digest of the protocol:
as §1

Data set [8] can be described thus: Mean residence time in Sprague-Dawley rat at 1 mg/kg, iv or 4 mg/kg, po. In kind it is ADME, organism-based. Conditions: in vivo. The method in brief:
as §1

The nature of data set [9]: Volume of distribution at steady state in Sprague-Dawley rat at 1 mg/kg, iv or 4 mg/kg, po. In kind it is ADME, organism-based. Conditions: in vivo, read-out: Vdss. A digest of the protocol:
as §1

The nature of data set [10]: Plasma clearance in Sprague-Dawley rat at 1 mg/kg, iv or 4 mg/kg, po. Type of data set: ADME, organism-based. A digest of the protocol: as §1

Each structure is given as a SMILES string. Where only a bound is given, the exact number is not on record here.

Gastrin-releasing peptide receptor (Homo sapiens), sequence (P30550 whole entry, looked up): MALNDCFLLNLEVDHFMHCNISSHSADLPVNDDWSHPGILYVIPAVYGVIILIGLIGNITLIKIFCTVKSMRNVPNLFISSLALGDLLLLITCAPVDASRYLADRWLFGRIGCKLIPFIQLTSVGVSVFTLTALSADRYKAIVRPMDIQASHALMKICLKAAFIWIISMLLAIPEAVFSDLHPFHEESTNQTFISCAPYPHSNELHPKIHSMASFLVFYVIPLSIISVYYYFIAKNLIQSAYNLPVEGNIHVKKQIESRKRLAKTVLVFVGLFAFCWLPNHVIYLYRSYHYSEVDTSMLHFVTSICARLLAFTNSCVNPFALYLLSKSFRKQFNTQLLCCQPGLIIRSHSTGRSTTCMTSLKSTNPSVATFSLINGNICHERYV
Neuromedin-B receptor (Homo sapiens), sequence (P28336 whole entry, looked up): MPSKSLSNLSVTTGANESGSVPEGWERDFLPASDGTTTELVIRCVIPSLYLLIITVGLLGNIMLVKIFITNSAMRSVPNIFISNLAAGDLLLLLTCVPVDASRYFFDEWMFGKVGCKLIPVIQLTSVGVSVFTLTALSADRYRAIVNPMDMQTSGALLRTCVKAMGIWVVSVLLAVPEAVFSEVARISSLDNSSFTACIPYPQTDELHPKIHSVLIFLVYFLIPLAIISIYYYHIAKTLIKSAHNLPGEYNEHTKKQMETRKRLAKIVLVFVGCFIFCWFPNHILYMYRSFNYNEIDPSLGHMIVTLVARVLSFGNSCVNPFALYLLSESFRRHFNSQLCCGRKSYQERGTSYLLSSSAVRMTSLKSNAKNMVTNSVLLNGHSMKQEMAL

Take `CC(C)NC(=O)NS(=O)(=O)c1cnccc1NC1CC2CCC1C2` (stereo unspecified): the EC50 in data set [1] stood at 220 nM. For the same compound, the IC50 in [2] came to 600 nM.
For `CC(C)(C)NC(=O)NS(=O)(=O)c1cnccc1NC1CC2CCC1C2` (stereo unspecified), the EC50 in data set [3] and in [4] was more than 10000 nM in each case.
Take `CC(C)(C)NC(=O)NS(=O)(=O)c1cnccc1NC1CC2CCC1C2` (racemic): the bioavailability in data set [5] was 100%. In data set [6], this compound yielded a Cmax of 7 µM. Also, the half-life in data set [7] is 288 min. Besides, in [8], the MRT came to 39.6 min. The Vd in [9] amounted to 0.57 L/kg. This compound also registered a clearance in data set [10] of 14 mL/min/kg.
Compound `CCC(C)(C)NC(=O)NS(=O)(=O)c1cnccc1NC1CC2CCC1C2` (racemic) displayed a bioavailability in [5] of 41%. The same compound gave a peak concentration (Cmax) in data set [6] of 2 µM. The same compound had a half-life in data set [7] of 15 min. In addition, in [8], the MRT came out at 11.4 min. Also, the Vd in data set [9] turned out to be 0.3 L/kg. In data set [10], this compound returned a clearance of 26 mL/min/kg.

Source of the values: ChEMBL document CHEMBL1759937, “Pyridinesulfonylureas and pyridinesulfonamides as selective bombesin receptor subtype-3 (BRS-3) agonists” (Bioorg Med Chem Lett, 2011).
